The source made the active and inactive calls.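 The calls were made as follows: active = potency EC50 below 10 µM in the dose response test; inactive = the rest.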

G-protein coupled receptor 35 (Homo sapiens), sequence (Q9HC97 whole entry, looked up): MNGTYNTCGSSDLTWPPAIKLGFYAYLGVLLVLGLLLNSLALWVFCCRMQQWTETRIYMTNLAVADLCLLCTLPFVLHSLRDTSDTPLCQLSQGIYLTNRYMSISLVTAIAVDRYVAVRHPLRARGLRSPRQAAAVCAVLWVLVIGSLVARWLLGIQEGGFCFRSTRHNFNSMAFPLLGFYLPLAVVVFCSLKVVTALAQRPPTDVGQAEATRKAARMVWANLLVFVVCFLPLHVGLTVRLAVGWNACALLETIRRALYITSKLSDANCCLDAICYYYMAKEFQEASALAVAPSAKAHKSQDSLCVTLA

The target of this assay is G-protein coupled receptor 35 (Homo sapiens) (UniProt Q9HC97). Briefly: beta-arrestin-GFP translocation driven by GPR35 – imaging, U2OS, powder samples, selectivity assay, SAR follow-up (AID 2340). The procedure, abridged:
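material = human U2OS cells stably co-expressing GPR35 and beta-arrestin-GFP | incubation = 45 min at 37 °C | read-out basis = Arrestin-GFP spot versus cytoplasm intensity ratio, non-linear sigmoidal curve fit | buffer or medium = serum-starved cells | technique = imaging of fixed, DAPI-stained arrestin-GFP cells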
The term EC50 denotes the concentration that produces a half-maximal response. Turning to `Cc1occc1C(=O)Nc1ccc(OCc2ccccc2)cc1`, the EC50 is > 32 µM (inactive). As to `Cc1cccc(N2CCN(C(=O)c3cc(S(=O)(=O)N(C)C)ccc3N3CCCC3)CC2)c1C`, the EC50 is > 32 µM (inactive).

On to `CC(C)=CC(=O)Nc1ccc(OCc2ccccc2)cc1`, for which the EC50 was > 32 µM (inactive). On to `COc1cc2c(cc1NC(=O)C(C)Sc1ccc(NC(C)=O)cc1)oc1ccccc12` (stereo unspecified), for which the EC50 is > 32 µM (inactive). In the case of `CC(C)NS(=O)(=O)c1ccc(NC(=S)NC(=O)c2ccc(-c3ccccc3)cc2)cc1`, the EC50 was > 32 µM (inactive).

With `COc1ccc(S(=O)(=O)N2CCOCC2)cc1NC(=O)c1cc2c(s1)CCCC2`, the EC50 is > 32 µM (inactive). The value for `COc1ccccc1/C=C/C(=O)NC(=S)Nc1ccc(S(=O)(=O)N(C)c2ccccc2)cc1` was > 32 µM (inactive).

In the case of `COc1cc2c(cc1NC(=O)CSc1ccccc1)oc1ccccc12`, the EC50 is > 32 µM (inactive). In the case of `COc1ccc2cc(C)c3nnc(SCC(=O)Nc4nc(-c5ccc(F)cc5)cs4)n3c2c1`, the EC50 was > 32 µM (inactive). `O=C(CSc1nc2ccccc2s1)N1c2ccccc2Sc2ccc(Cl)cc21`: the EC50 was > 32 µM (inactive). In the case of `CC(Sc1nc2cc(Cl)ccc2s1)C(=O)Nc1cccc(S(=O)(=O)N2CCOCC2)c1` (stereo unspecified), the EC50 is > 32 µM (inactive). The result for `COc1ccc2c(c1)cc(C)c1nnc(SCC(=O)N(C)c3nc(-c4ccccc4)cs3)n12` reads > 32 µM (inactive); that for `CC(C)Oc1ccc(S(=O)(=O)N2CCOCC2)cc1NC(=O)c1ccc(N2CCCC2=O)cc1`, > 32 µM (inactive). The value for `C=CCN(CC=C)S(=O)(=O)c1ccc(NC(=S)NC(=O)c2ccc(-c3ccccc3)cc2)cc1` was > 32 µM (inactive); that for `CCCN(CCC)Cc1c(C(=O)NN=Cc2c[nH]c3ccccc23)nnn1-c1nonc1N` was > 32 µM (inactive). The value for `CN(C)S(=O)(=O)c1ccc(N2CCCC2)c(C(=O)N2CCN(c3ccc([N+](=O)[O-])cc3)CC2)c1` was > 32 µM (inactive); that for `COc1ccc(-c2csc(NC(=O)CSc3nnc4c(C)cc5ccccc5n34)n2)cc1` was > 32 µM (inactive); that for `O=C(CSc1nc2ccccc2s1)N1c2ccccc2Sc2ccc(C(F)(F)F)cc21` was > 32 µM (inactive). For the molecule `CCCN(CCC)Cc1c(C(=O)NN=C/C(C)=C\c2ccccc2)nnn1-c1nonc1N`, the EC50 is > 32 µM (inactive). For the molecule `C/C(C=NNC(=O)c1nnn(-c2nonc2N)c1CN1CCC(C)CC1)=C/c1ccccc1`, the EC50 was > 32 µM (inactive). The value for `CCCN(CCC)Cc1c(C(=O)NN=C/C(C)=C\c2ccco2)nnn1-c1nonc1N` was > 32 µM (inactive).

The record behind these values is PubChem BioAssay AID2340 (Sanford-Burnham Center for Chemical Genomics, 2010).
